# Results from ChEMBL document CHEMBL4229360, “Antimalarial agents against both sexual and asexual parasites stages: structure-activity relationships and biological studies of the Malaria Box compound 1-[5-(4-bromo-2-chlorophenyl)furan-2-yl]-N-[(piperidin-4-yl)methyl]methanamine (MMV019918) and analogues” (Eur J Med Chem, 2018).
# The source made the active and inactive calls. The calls are words filed in the database; no cut-off is given here.
# Tests used:
# [1] = Cardiotoxicity in Langendorff perfused Wistar rat heart assessed as QRS interval time at 0.1 uM by electrocardiography (reference value: 13.31 to 14.35 milliseconds); format: toxicity, tissue-based
# [2] = Cardiotoxicity in Langendorff perfused Wistar rat heart assessed as frequency of heart rate at 1 uM by electrocardiography (reference value: 247.05 to 275.90 bpm); format: toxicity, tissue-based
# [3] = test system: Plasmodium falciparum; assay: Antiplasmodial activity against chloroquine-resistant Plasmodium falciparum W2 after 72 hrs by lactate dehydrogenase assay; format: functional, organism-based; details: W2, 72 h
# Outline: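 Asynchronous blood-stage cultures at 1–1.5% parasitemia and 1% final hematocrit in human A+ RBCs, RPMI 1640 with 1% AlbuMax, hypoxanthine, HEPES and glutamine. Serial dilutions from DMSO stocks, final DMSO <1%. Incubated 72 h at 37 °C under 1% O₂/5% CO₂. IC50 is the mean of ≥3 experiments in duplicate.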
# [4] = target: T1, Voltage-dependent L-type calcium channel subunit alpha-1C (Rattus norvegicus, UniProt P22002); assay: Inhibition of CaV1.2 channel in rat tail artery myocytes assessed as reduction in Ba2+ current at 30 uM at -50 mV holding potential by whole-cell patch-clamp assay; format: cell-based
# T1 sequence (P22002 whole entry): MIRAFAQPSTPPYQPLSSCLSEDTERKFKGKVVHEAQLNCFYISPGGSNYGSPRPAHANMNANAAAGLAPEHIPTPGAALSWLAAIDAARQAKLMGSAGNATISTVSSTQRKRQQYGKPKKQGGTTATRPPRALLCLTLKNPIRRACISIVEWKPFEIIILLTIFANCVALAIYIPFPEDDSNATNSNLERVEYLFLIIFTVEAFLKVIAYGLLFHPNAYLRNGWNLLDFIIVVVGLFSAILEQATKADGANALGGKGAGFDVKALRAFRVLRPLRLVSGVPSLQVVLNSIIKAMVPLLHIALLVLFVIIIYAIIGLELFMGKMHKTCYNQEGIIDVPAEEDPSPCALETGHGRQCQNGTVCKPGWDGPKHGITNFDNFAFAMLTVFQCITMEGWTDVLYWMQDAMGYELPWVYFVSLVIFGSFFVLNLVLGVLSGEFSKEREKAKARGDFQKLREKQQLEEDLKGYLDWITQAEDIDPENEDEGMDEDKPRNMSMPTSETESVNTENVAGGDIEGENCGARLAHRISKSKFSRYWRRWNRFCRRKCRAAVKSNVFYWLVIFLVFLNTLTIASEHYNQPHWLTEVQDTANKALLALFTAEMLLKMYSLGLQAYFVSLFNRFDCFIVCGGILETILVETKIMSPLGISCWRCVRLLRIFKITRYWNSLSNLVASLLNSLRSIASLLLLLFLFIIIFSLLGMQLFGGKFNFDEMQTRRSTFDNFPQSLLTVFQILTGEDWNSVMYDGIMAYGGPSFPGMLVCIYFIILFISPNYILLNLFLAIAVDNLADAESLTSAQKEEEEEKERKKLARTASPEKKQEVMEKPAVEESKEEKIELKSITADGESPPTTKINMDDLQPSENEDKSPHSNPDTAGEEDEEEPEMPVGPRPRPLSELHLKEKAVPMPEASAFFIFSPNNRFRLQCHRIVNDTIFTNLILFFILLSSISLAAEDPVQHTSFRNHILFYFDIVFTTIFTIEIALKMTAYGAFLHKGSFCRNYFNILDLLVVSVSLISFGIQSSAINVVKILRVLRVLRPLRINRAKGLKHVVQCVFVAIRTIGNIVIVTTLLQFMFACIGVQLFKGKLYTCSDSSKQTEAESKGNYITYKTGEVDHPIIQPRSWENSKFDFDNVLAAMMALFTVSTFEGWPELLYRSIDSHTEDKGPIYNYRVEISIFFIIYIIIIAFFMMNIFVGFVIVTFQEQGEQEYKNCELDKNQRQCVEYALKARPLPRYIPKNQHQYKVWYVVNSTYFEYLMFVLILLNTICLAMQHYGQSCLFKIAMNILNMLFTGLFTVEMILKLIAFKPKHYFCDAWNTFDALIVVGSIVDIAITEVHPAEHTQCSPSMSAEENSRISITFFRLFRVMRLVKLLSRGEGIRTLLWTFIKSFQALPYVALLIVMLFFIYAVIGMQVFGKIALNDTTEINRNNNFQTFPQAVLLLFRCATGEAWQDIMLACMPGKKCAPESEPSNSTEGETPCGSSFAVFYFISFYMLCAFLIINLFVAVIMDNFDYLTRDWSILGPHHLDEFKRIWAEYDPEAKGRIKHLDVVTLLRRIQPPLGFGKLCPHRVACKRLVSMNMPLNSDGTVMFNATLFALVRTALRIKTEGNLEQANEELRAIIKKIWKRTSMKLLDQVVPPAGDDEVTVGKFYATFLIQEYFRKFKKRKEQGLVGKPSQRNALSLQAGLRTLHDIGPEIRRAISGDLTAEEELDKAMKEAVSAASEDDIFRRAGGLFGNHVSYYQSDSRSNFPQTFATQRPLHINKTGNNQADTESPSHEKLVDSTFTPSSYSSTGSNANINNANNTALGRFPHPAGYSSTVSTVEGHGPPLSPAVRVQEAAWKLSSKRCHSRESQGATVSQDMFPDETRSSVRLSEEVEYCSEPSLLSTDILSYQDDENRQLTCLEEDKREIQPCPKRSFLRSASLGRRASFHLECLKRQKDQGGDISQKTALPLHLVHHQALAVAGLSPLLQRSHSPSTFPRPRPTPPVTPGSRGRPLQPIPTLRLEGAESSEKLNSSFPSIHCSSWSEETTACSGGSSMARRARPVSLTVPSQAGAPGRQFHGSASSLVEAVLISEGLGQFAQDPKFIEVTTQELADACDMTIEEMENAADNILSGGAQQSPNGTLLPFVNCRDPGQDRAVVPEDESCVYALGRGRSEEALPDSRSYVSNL
# Outline: (§1)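 Freshly isolated rat tail artery smooth muscle cells (collagenase digestion), whole-cell patch clamp at 20–22 °C. External solution: 5 mM Ba2+, 30 mM TEA; Cs+-based internal solution, pH 7.4. Currents from 250-ms pulses to 0 mV from Vh −50 mV at 0.067 Hz, after 7–10 min stabilisation. Leak corrected with 10 μM nifedipine. Peak current as % of control; n = 3–6 cells from ≥3 animals.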
# [5] = test system: Plasmodium falciparum; assay: Antiplasmodial activity against gametocytes of Plasmodium falciparum NF54 infected in Anopheles mosquitoes assessed as decrease in infection intensity measured at baseline infection intensity of 30 oocysts/midgut pre-treated with compound for 24 hrs before feeding and measured 8 days post infection by standard membrane feeding assay; format: functional, organism-based
# Outline: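 NF54-HGL luciferase-reporter gametocytes were pre-incubated with compound for 24 h, then membrane-fed to Anopheles mosquitoes. Infection was read by luminescence 8 d post-infection, with 24 mosquitoes analysed per feed and each feed done in duplicate. IC50 was derived for infection intensity and for prevalence at a baseline of 30 oocysts/midgut.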
# [6] = Cardiotoxicity in Langendorff perfused Wistar rat heart assessed as PQ interval time at 0.1 uM by electrocardiography (reference value: 41.13 to 42.63 milliseconds); format: toxicity, tissue-based
# [7] = test system: Plasmodium berghei; assay: (§2) Antimalarial activity against liver stage form of mCherry expressing Plasmodium berghei ANKA sporozoites infected in mouse primary hepatocytes assessed as reduction in parasite size at 0.0625 to 4 uM administered 2 hrs post infection and measured after 48 hrs post infection with medium change at 24 hrs post infection by fluorescent microscopic analysis; format: functional, organism-based
# Outline: (§3)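 Parasite number and size in unfixed cells by automated microscopy at 48 hpi. Detached cells collected at 65 hpi, counted by fluorescence microscopy, expressed as % of 48 h parasite number. n = 4; one-way ANOVA with Dunnett's test.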
# [8] = Cytotoxicity against mouse NIH/3T3 cells after 24 hrs by neutral red uptake assay; format: cell-based, NIH3T3; details: read-out: TC50
# Outline: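 NIH3T3 cells exposed for 24 h; viability by neutral red uptake. Mean of three experiments, six replicates each.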
# [9] = test system: Plasmodium falciparum; assay: Gametocytocidal activity against Plasmodium falciparum 3D7 elo1-pfs16-CBG99 late-stage (4 to 5) gametocytes assessed as inhibition of parasite viability after 72 hrs by luciferase reporter assay; format: functional, organism-based; details: 3D7 elo1-pfs16-CBG99, 72 h
# Outline: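 Transgenic 3D7elo1-pfs16-CBG99 gametocytes express CBG99 luciferase from the pfs16 promoter. Stage IV–V gametocytes (Giemsa-checked) were exposed at day 8–10 after NAG addition to serial dilutions in complete medium for 72 h. Samples at 2% haematocrit were then mixed 1:1 with D-luciferin (1 mM, pH 5.5 citrate) for 10 min and luminescence was read. IC50 came from non-linear regression, mean of ≥3 experiments in duplicate.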
# [10] = Cardiotoxicity in Langendorff perfused Wistar rat heart assessed as reduction of left ventricular pressure; format: toxicity, tissue-based
# [11] = Cardiotoxicity in Langendorff perfused Wistar rat heart assessed as QTc interval time at 10 uM by electrocardiography (reference value: 76.45 to 80.07 milliseconds); format: toxicity, tissue-based
# [12] = Cardiotoxicity in Langendorff perfused Wistar rat heart assessed as frequency of heart rate at 3 uM by electrocardiography (reference value: 247.05 to 275.90 bpm); format: toxicity, tissue-based
# [13] = target: T1, Voltage-dependent L-type calcium channel subunit alpha-1C; assay: Inhibition of CaV1.2 channel in rat tail artery myocytes assessed as reduction in Ba2+ current at -50 mV holding potential by whole-cell patch-clamp assay; format: cell-based; outline: as §1
# [14] = test system: Plasmodium berghei; assay: as §2, with “inhibition of detached cell formation rate” for “reduction in parasite size”; format: functional, organism-based; outline: as §3
# [15] = Cardiotoxicity in Langendorff perfused Wistar rat heart assessed as cycle length interval time at 10 uM by electrocardiography (reference value: 217.15 to 242.23 milliseconds); format: toxicity, tissue-based
# [16] = Cardiotoxicity in Langendorff perfused Wistar rat heart assessed as QRS interval time at 10 uM by electrocardiography (reference value: 13.31 to 14.35 milliseconds); format: toxicity, tissue-based
# [17] = Cardiotoxicity in Langendorff perfused Wistar rat heart assessed as QRS interval time at 3 uM by electrocardiography (reference value: 13.31 to 14.35 milliseconds); format: toxicity, tissue-based
# [18] = Cardiotoxicity in Langendorff perfused Wistar rat heart assessed as PQ interval time at 10 uM by electrocardiography (reference value: 41.13 to 42.63 milliseconds); format: toxicity, tissue-based
# [19] = Cardiotoxicity in Langendorff perfused Wistar rat heart assessed as PQ interval time at 3 uM by electrocardiography (reference value: 41.13 to 42.63 milliseconds); format: toxicity, tissue-based
# [20] = Cardiotoxicity in Langendorff perfused Wistar rat heart assessed as frequency of heart rate at 10 uM by electrocardiography (reference value: 247.05 to 275.90 bpm); format: toxicity, tissue-based
# [21] = Cardiotoxicity in Langendorff perfused Wistar rat heart assessed as QRS interval time at 1 uM by electrocardiography (reference value: 13.31 to 14.35 milliseconds); format: toxicity, tissue-based
# [22] = target: T2, Phosphoethanolamine N-methyltransferase (Plasmodium falciparum, UniProt Q8IDQ9); assay: Inhibition of plasmodium falciparum phosphoethanolamine N-methyltransferase expressed in Escherichia coli using phosphoethanolamine as substrate and [methyl-14C] SAM by radiochemical assay
# T2 sequence (Q8IDQ9 whole entry): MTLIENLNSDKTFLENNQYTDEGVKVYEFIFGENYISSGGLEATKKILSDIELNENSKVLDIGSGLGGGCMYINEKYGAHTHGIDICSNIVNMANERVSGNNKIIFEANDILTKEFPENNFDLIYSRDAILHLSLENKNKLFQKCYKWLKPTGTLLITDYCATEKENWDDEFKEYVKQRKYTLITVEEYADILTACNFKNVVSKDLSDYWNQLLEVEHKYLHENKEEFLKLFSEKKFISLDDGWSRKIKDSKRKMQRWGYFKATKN
# Outline: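 Recombinant PfPMT purified from E. coli, 2 μg per 100 μL reaction. Buffer 0.1 M HEPES-KOH pH 8.0, 2 mM Na2EDTA, 10% glycerol, 5% DMSO, with 30 μM SAM (100 nCi [methyl-14C]SAM) and 55 μM phosphoethanolamine; radiochemical read-out.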
compound,measurement,setting,value
Clc1ccc(-c2ccc(CNCC3CCNCC3)o2)c(-c2ccccc2)c1,Time,[1],14.2 ms
same,Activity,[2],275.47 bpm
same,IC50,[3],2400 nM
same,inhibition (INH),[4],Active
same,IC50,[5],210 nM
same,Time,[6],41.24 ms
same,Activity,[7],inactive
same,CC50 at 24 h,[8],20000 nM
same,IC50,[9],1400 nM
same,Activity,[10],Dose-dependent effect
same,Time,[11],83.77 ms
same,Activity,[12],276.4 bpm
same,IC50,[13],3300 nM
same,inhibition (INH),[13]; rat,Dose-dependent effect
same,Activity,[14],inactive
same,Time,[15],232.2 ms
same,Time,[16],17.91 ms
same,Time,[17],14.65 ms
same,Time,[18],65.08 ms
same,Time,[19],45.47 ms
same,Activity,[20],259.41 bpm
same,Time,[21],13.7 ms
same,IC50,[22],44300 nM
